Experimental data as given in ChEMBL document CHEMBL1629633, “Prevalence of sulfonamide resistance genes in bacterial isolates from manured agricultural soils and pig slurry in the United Kingdom” (2009).
Values after ≈ are worked out from the molar mass of the structure shown.

How the values were obtained:
[1] = system: Lysinibacillus sphaericus; assay: Antimicrobial activity against Bacillus sphaericus isolate C237 harboring sul1 to sul3 genes by agar dilution method; assay type: functional
Method in brief: (§1)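 Agar dilution on Iso-Sensitest agar for MICs and resistance breakpoints. Each isolate's inoculum (100 μl) was adjusted to OD600 0.4. Isolates came from soil cores of a field given pig slurry, or from the pig slurry itself. They were picked from nonselective or antibiotic plates incubated aerobically at 28°C, purified by restreaking, checked for sul genes by PCR and identified by 16S rRNA sequencing.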

[2] = system: Stenotrophomonas maltophilia; assay: Antimicrobial activity against Stenotrophomonas maltophilia isolate C422 harboring sul1 to sul3 genes by agar dilution method; assay type: functional
Method in brief: (§2)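 Isolates were recovered from manured clay soil or pig slurry on Iso-Sensitest agar at 28°C. sul genes were detected by PCR, and identity was assigned by ~800 bp 16S rRNA sequencing. MICs and resistance breakpoints were found by agar dilution on Iso-Sensitest agar, with each inoculum (100 μl) adjusted to OD600 0.4.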

Pseudomonas fluorescens [3] = assay: Antimicrobial activity against Pseudomonas fluorescens isolate C131 harboring sul1 to sul3 genes by agar dilution method; assay type: functional; method in brief: as §1
Acinetobacter lwoffii [4] = assay: Antimicrobial activity against Acinetobacter lwoffii isolate C3 harboring sul1 to sul3 genes by agar dilution method; assay type: functional; method in brief: as §1
Aerococcus viridans [5] = assay: Antimicrobial activity against Aerococcus viridans isolate PGS22 harboring sul1 to sul3 genes by agar dilution method; assay type: functional; method in brief: as §1
Shigella flexneri [6] = assay: Antimicrobial activity against Shigella flexneri isolate C506 harboring sul1 to sul3 genes by agar dilution method; assay type: functional; method in brief: as §2
Pseudomonas lini = assay: Antimicrobial activity against Pseudomonas lini isolate C701 harboring sul1 to sul3 genes by agar dilution method; assay type: functional; method in brief: as §1
[7] = Antimicrobial activity against Acinetobacter sp. N2 isolate C439 harboring sul1 to sul3 genes by agar dilution method; assay type: functional; method in brief: as §1
Pseudomonas borealis [8] = assay: Antimicrobial activity against Pseudomonas borealis isolate C5 harboring sul1 to sul3 genes by agar dilution method; assay type: functional; method in brief: as §1
Enterococcus hirae [9] = assay: Antimicrobial activity against Enterococcus hirae isolate PGS48 harboring sul1 to sul3 genes by agar dilution method; assay type: functional; method in brief: as §1
Providencia stuartii [10] = assay: Antimicrobial activity against Providencia stuartii isolate C167 harboring sul1 to sul3 genes by agar dilution method; assay type: functional; method in brief: as §1
Acinetobacter lwoffii [11] = assay: Antimicrobial activity against Acinetobacter lwoffii isolate C2 harboring sul1 to sul3 genes by agar dilution method; assay type: functional; method in brief: as §1
Pseudomonas putida [12] = assay: Antimicrobial activity against Pseudomonas putida isolate C231 harboring sul1 to sul3 genes by agar dilution method; assay type: functional; method in brief: as §1
[13] = system: Arthrobacter arilaitensis; assay: Antimicrobial activity against Arthrobacter arilaitensis isolate C361 harboring sul1 to sul3 genes by agar dilution method; assay type: functional; conditions: Glutamicibacter arilaitensis; method in brief: as §1
[14] = Antimicrobial activity against Acinetobacter sp. An9 isolate PGS49 harboring sul1 to sul3 genes by agar dilution method; assay type: functional; method in brief: as §1
[15] = Antimicrobial activity against Psychrobacter ikaite isolate C410 harboring sul1 to sul3 genes by agar dilution method; assay type: functional; method in brief: as §2
Acinetobacter lwoffii [16] = assay: Antimicrobial activity against Acinetobacter lwoffii isolate PGS47 harboring sul1 to sul3 genes by agar dilution method; assay type: functional; method in brief: as §1
Enterococcus sulfureus [17] = assay: Antimicrobial activity against Enterococcus sulfureus isolate PGS61 harboring sul1 to sul3 genes by agar dilution method; assay type: functional; method in brief: as §1
Aerococcus viridans [18] = assay: Antimicrobial activity against Aerococcus viridans isolate PGS21 harboring sul1 to sul3 genes by agar dilution method; assay type: functional; method in brief: as §1
Acinetobacter lwoffii [19] = assay: Antimicrobial activity against Acinetobacter lwoffii isolate C15 harboring sul1 to sul3 genes by agar dilution method; assay type: functional; method in brief: as §1
[20] = Antimicrobial activity against Psychrobacter ikaite isolate C20 harboring sul1 to sul3 genes by agar dilution method; assay type: functional; method in brief: as §2
[21] = Antimicrobial activity against Psychrobacter sp. DY9-2 isolate C711 harboring sul1 to sul3 genes by agar dilution method; assay type: functional; method in brief: as §2
[22] = system: Psychrobacter frigidicola; assay: Antimicrobial activity against Psychrobacter frigidicola isolate C712 harboring sul1 to sul3 genes by agar dilution method; assay type: functional; method in brief: as §1
[23] = Antimicrobial activity against Psychrobacter ikaite isolate C713 harboring sul1 to sul3 genes by agar dilution method; assay type: functional; method in brief: as §2
[24] = system: Acinetobacter calcoaceticus; assay: Antimicrobial activity against Acinetobacter calcoaceticus isolate C35 harboring sul1 to sul3 genes by agar dilution method; assay type: functional; method in brief: as §1
[25] = system: Acinetobacter calcoaceticus; assay: Antimicrobial activity against Acinetobacter calcoaceticus isolate C36 harboring sul1 to sul3 genes by agar dilution method; assay type: functional; method in brief: as §1
Acinetobacter lwoffii [26] = assay: Antimicrobial activity against Acinetobacter lwoffii isolate C37 harboring sul1 to sul3 genes by agar dilution method; assay type: functional; method in brief: as §1
[27] = system: Acinetobacter rhizosphaerae; assay: Antimicrobial activity against Acinetobacter rhizosphaerae isolate C44 harboring sul1 to sul3 genes by agar dilution method; assay type: functional; method in brief: as §1
Acinetobacter lwoffii [28] = assay: Antimicrobial activity against Acinetobacter lwoffii isolate C141 harboring sul1 to sul3 genes by agar dilution method; assay type: functional; method in brief: as §1
Bacillus psychrodurans [29] = assay: Antimicrobial activity against Bacillus psychrodurans isolate C328 harboring sul1 to sul3 genes by agar dilution method; assay type: functional; conditions: Psychrobacillus psychrodurans; method in brief: as §1
Acinetobacter baumannii [30] = assay: Antimicrobial activity against Acinetobacter baumannii isolate C442 harboring sul1 to sul3 genes by agar dilution method; assay type: functional; method in brief: as §1
[31] = Antimicrobial activity against Acinetobacter sp. N2 isolate C439 harboring sul1 to sul3 genes assessed as antibiotic resistance breakpoint by agar dilution method; assay type: functional; method in brief: as §1
Aerococcus viridans [32] = assay: Antimicrobial activity against Aerococcus viridans isolate PGS22 harboring sul1 to sul3 genes assessed as antibiotic resistance breakpoint by agar dilution method; assay type: functional; method in brief: as §1
Pseudomonas fluorescens [33] = assay: Antimicrobial activity against Pseudomonas fluorescens isolate C131 harboring sul1 to sul3 genes assessed as antibiotic resistance breakpoint by agar dilution method; assay type: functional; method in brief: as §1
Acinetobacter lwoffii [34] = assay: Antimicrobial activity against Acinetobacter lwoffii isolate C2 harboring sul1 to sul3 genes assessed as antibiotic resistance breakpoint by agar dilution method; assay type: functional; method in brief: as §1
Providencia stuartii [35] = assay: Antimicrobial activity against Providencia stuartii isolate C167 harboring sul1 to sul3 genes assessed as antibiotic resistance breakpoint by agar dilution method; assay type: functional; method in brief: as §1
Enterococcus hirae [36] = assay: Antimicrobial activity against Enterococcus hirae isolate PGS48 harboring sul1 to sul3 genes assessed as antibiotic resistance breakpoint by agar dilution method; assay type: functional; method in brief: as §1
Pseudomonas borealis [37] = assay: Antimicrobial activity against Pseudomonas borealis isolate C5 harboring sul1 to sul3 genes assessed as antibiotic resistance breakpoint by agar dilution method; assay type: functional; method in brief: as §1
[38] = system: Arthrobacter arilaitensis; assay: Antimicrobial activity against Arthrobacter arilaitensis isolate C361 harboring sul1 to sul3 genes assessed as antibiotic resistance breakpoint by agar dilution method; assay type: functional, Glutamicibacter arilaitensis; method in brief: as §1
Pseudomonas putida [39] = assay: Antimicrobial activity against Pseudomonas putida isolate C231 harboring sul1 to sul3 genes assessed as antibiotic resistance breakpoint by agar dilution method; assay type: functional; method in brief: as §1
[40] = Antimicrobial activity against Psychrobacter ikaite isolate C410 harboring sul1 to sul3 genes assessed as antibiotic resistance breakpoint by agar dilution method; assay type: functional; method in brief: as §2
Enterococcus sulfureus [41] = assay: Antimicrobial activity against Enterococcus sulfureus isolate PGS61 harboring sul1 to sul3 genes assessed as antibiotic resistance breakpoint by agar dilution method; assay type: functional; method in brief: as §1
Aerococcus viridans [42] = assay: Antimicrobial activity against Aerococcus viridans isolate PGS21 harboring sul1 to sul3 genes assessed as antibiotic resistance breakpoint by agar dilution method; assay type: functional; method in brief: as §1
Acinetobacter lwoffii [43] = assay: Antimicrobial activity against Acinetobacter lwoffii isolate C15 harboring sul1 to sul3 genes assessed as antibiotic resistance breakpoint by agar dilution method; assay type: functional; method in brief: as §1
[44] = Antimicrobial activity against Psychrobacter ikaite isolate C20 harboring sul1 to sul3 genes assessed as antibiotic resistance breakpoint by agar dilution method; assay type: functional; method in brief: as §1
[45] = Antimicrobial activity against Psychrobacter sp. DY9-2 isolate C711 harboring sul1 to sul3 genes assessed as antibiotic resistance breakpoint by agar dilution method; assay type: functional; method in brief: as §2
[46] = system: Psychrobacter frigidicola; assay: Antimicrobial activity against Psychrobacter frigidicola isolate C712 harboring sul1 to sul3 genes assessed as antibiotic resistance breakpoint by agar dilution method; assay type: functional; method in brief: as §1
[47] = Antimicrobial activity against Psychrobacter ikaite isolate C713 harboring sul1 to sul3 genes assessed as antibiotic resistance breakpoint by agar dilution method; assay type: functional; method in brief: as §2
[48] = system: Acinetobacter calcoaceticus; assay: Antimicrobial activity against Acinetobacter calcoaceticus isolate C35 harboring sul1 to sul3 genes assessed as antibiotic resistance breakpoint by agar dilution method; assay type: functional; method in brief: as §1
[49] = system: Acinetobacter calcoaceticus; assay: Antimicrobial activity against Acinetobacter calcoaceticus isolate C36 harboring sul1 to sul3 genes assessed as antibiotic resistance breakpoint by agar dilution method; assay type: functional; method in brief: as §1
Acinetobacter lwoffii [50] = assay: Antimicrobial activity against Acinetobacter lwoffii isolate C37 harboring sul1 to sul3 genes assessed as antibiotic resistance breakpoint by agar dilution method; assay type: functional; method in brief: as §1
[51] = system: Acinetobacter rhizosphaerae; assay: Antimicrobial activity against Acinetobacter rhizosphaerae isolate C44 harboring sul1 to sul3 genes assessed as antibiotic resistance breakpoint by agar dilution method; assay type: functional; method in brief: as §1
Acinetobacter lwoffii [52] = assay: Antimicrobial activity against Acinetobacter lwoffii isolate C141 harboring sul1 to sul3 genes assessed as antibiotic resistance breakpoint by agar dilution method; assay type: functional; method in brief: as §1
Bacillus psychrodurans [53] = assay: Antimicrobial activity against Bacillus psychrodurans isolate C328 harboring sul1 to sul3 genes assessed as antibiotic resistance breakpoint by agar dilution method; assay type: functional, Psychrobacillus psychrodurans; method in brief: as §1
Acinetobacter baumannii [54] = assay: Antimicrobial activity against Acinetobacter baumannii isolate C442 harboring sul1 to sul3 genes assessed as antibiotic resistance breakpoint by agar dilution method; assay type: functional; method in brief: as §1
Shigella flexneri [55] = assay: Antimicrobial activity against Shigella flexneri isolate C506 harboring sul1 to sul3 genes assessed as antibiotic resistance breakpoint by agar dilution method; assay type: functional; method in brief: as §2

Nc1ccc(S(=O)(=O)Nc2ccc(Cl)nn2)cc1 [SULFACHLORPYRIDAZINE]
MIC [1]: 1 µg/mL (≈ 3.51 µM) | MIC [2]: 1 µg/mL (≈ 3.51 µM) | MIC (Pseudomonas fluorescens [3]): 32 µg/mL (≈ 112 µM) | MIC (Acinetobacter lwoffii [4]): 1 µg/mL (≈ 3.51 µM) | MIC (Aerococcus viridans [5]): 8 µg/mL (≈ 28.1 µM) | MIC (Shigella flexneri [6]): 8 µg/mL (≈ 28.1 µM) | MIC (Pseudomonas lini): 1 µg/mL (≈ 3.51 µM) | MIC [7]: 16 µg/mL (≈ 56.2 µM) | MIC (Pseudomonas borealis [8]): 32 µg/mL (≈ 112 µM) | MIC (Enterococcus hirae [9]): 4 µg/mL (≈ 14 µM) | MIC (Providencia stuartii [10]): 6 µg/mL (≈ 21.1 µM) | MIC (Acinetobacter lwoffii [11]): 5 µg/mL (≈ 17.6 µM) | MIC (Pseudomonas putida [12]): 8 µg/mL (≈ 28.1 µM) | MIC [13]: 5 µg/mL (≈ 17.6 µM) | MIC [14]: 16 µg/mL (≈ 56.2 µM) | MIC [15]: 16 µg/mL (≈ 56.2 µM) | MIC (Acinetobacter lwoffii [16]): 16 µg/mL (≈ 56.2 µM) | MIC (Enterococcus sulfureus [17]): 4 µg/mL (≈ 14 µM) | MIC (Aerococcus viridans [18]): 32 µg/mL (≈ 112 µM) | MIC (Acinetobacter lwoffii [19]): 5 µg/mL (≈ 17.6 µM) | MIC [20]: 5 µg/mL (≈ 17.6 µM) | MIC [21]: 8 µg/mL (≈ 28.1 µM) | MIC [22]: 8 µg/mL (≈ 28.1 µM) | MIC [23]: 8 µg/mL (≈ 28.1 µM) | MIC [24]: 8 µg/mL (≈ 28.1 µM) | MIC [25]: 8 µg/mL (≈ 28.1 µM) | MIC (Acinetobacter lwoffii [26]): 8 µg/mL (≈ 28.1 µM) | MIC [27]: 5 µg/mL (≈ 17.6 µM) | MIC (Acinetobacter lwoffii [28]): 6 µg/mL (≈ 21.1 µM) | MIC (Bacillus psychrodurans [29]): 8 µg/mL (≈ 28.1 µM) | MIC (Acinetobacter baumannii [30]): 8 µg/mL (≈ 28.1 µM)

CN(C)[C@@H]1C(O)=C(C(N)=O)C(=O)[C@@]2(O)C(O)=C3C(=O)c4c(O)cccc4[C@@](C)(O)[C@H]3C[C@@H]12 [TETRACYCLINE]
Activity [31]: 8 µg/mL | Activity (Aerococcus viridans [32]): 8 µg/mL | Activity (Pseudomonas fluorescens [33]): 8 µg/mL | Activity (Acinetobacter lwoffii [34]): 8 µg/mL | Activity (Providencia stuartii [35]): 8 µg/mL | Activity (Enterococcus hirae [36]): 8 µg/mL | Activity (Pseudomonas borealis [37]): 8 µg/mL | Activity [38]: 8 µg/mL | Activity (Pseudomonas putida [39]): 8 µg/mL | Activity [40]: 8 µg/mL | Activity (Enterococcus sulfureus [41]): 8 µg/mL | Activity (Aerococcus viridans [42]): 8 µg/mL | Activity (Acinetobacter lwoffii [43]): 8 µg/mL | Activity [44]: 8 µg/mL | Activity [45]: 8 µg/mL | Activity [46]: 8 µg/mL | Activity [47]: 8 µg/mL | Activity [48]: 8 µg/mL | Activity [49]: 8 µg/mL | Activity (Acinetobacter lwoffii [50]): 8 µg/mL | Activity [51]: 8 µg/mL | Activity (Acinetobacter lwoffii [52]): 8 µg/mL | Activity (Bacillus psychrodurans [53]): 8 µg/mL | Activity (Acinetobacter baumannii [54]): 8 µg/mL | Activity (Shigella flexneri [55]): 8 µg/mL
